Experimental data reported in ChEMBL document CHEMBL1131338, “Binding of ATP-sensitive potassium channel (KATP) openers to cardiac membranes: correlation of binding affinities with cardioprotective and smooth muscle relaxing potencies” (J Med Chem, 1998).

How the values were obtained:
Rattus norvegicus [1] = species on record: Rattus norvegicus; assay: Effective concentration required to increase time to the onset of contracture (TTC) in globally ischemic rat hearts; assay type: functional
Rattus norvegicus [2] = species on record: Rattus norvegicus; assay: Inhibitory concentration against methoxamine-induced contractions in rat aorta; assay type: functional, organism-based
[3] = target: Sulfonylurea receptor 2, Kir6.2 (Homo sapiens) (UniProt Q14654+O60706); assay: Hill Coefficient calculated by curve fitting of data to a single binding site model; assay type: protein-complex assay
Outline: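 Competition curves from displacement of 14 nM [3H]P1075 from canine cardiac P3 membranes (500–700 μg, 60 min, MgATP/vanadate/Mg2+ sucrose-Tris buffer pH 7.4, filtration read-out) were fitted to a single-site model to give the Hill coefficient.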

Structure (SMILES): CC1(C)Oc2ccc(C#N)cc2[C@H](N2CCCC2=O)[C@H]1O (single isomer, unassigned) [(-)-CROMAKALIM]
- EC25 (Rattus norvegicus [1]): 2300 nM
- IC50 (Rattus norvegicus [2]): 40.1 nM

Structure (SMILES): CCC(C)(C)/N=C(\NC#N)Nc1ccc(I)cc1
- EC25 (Rattus norvegicus [1]): 140 nM
- Hill coefficient [3]: 0.76
- IC50 (Rattus norvegicus [2]; Rattus norvegicus, Aorta): 1.4 nM

Structure (SMILES): C/N=C(\NC#N)Nc1ccc(C#N)cc1
- EC25 (Rattus norvegicus [1]): >10000 nM
- IC50 (Rattus norvegicus [2]; Rattus norvegicus, Aorta): 130000 nM

Structure (SMILES): CC1(C)Oc2ccc(C#N)cc2[C@H](N2CCCC2=O)[C@H]1O [(-)-CROMAKALIM]
- EC25 (Rattus norvegicus [1]): >30000 nM
- IC50 (Rattus norvegicus [2]): 6500 nM

Structure (SMILES): COc1ccc(Cl)cc1C(=O)NCCc1ccc(S(=O)(=O)NC(=O)NC2CCCCC2)cc1 [GLYBURIDE]
- Hill coefficient [3]: 0.67

Structure (SMILES): CCC(C)(C)/N=C(\NC#N)Nc1cccc(S(=O)(=O)N2CCCCC2)c1
- EC25 (Rattus norvegicus [1]): >10000 nM
- IC50 (Rattus norvegicus [2]; Rattus norvegicus, Aorta): 12800 nM

Structure (SMILES): CCC(C)(C)/N=C(\NC#N)Nc1ccc(I)c(N=[N+]=[N-])c1
- EC25 (Rattus norvegicus [1]): 39 nM
- Hill coefficient [3]: 0.82

Structure (SMILES): CC(/N=C(\NC#N)Nc1cccc(C#N)c1)C(C)(C)C (stereo not given)
- EC25 (Rattus norvegicus [1]): 1460 nM
- Hill coefficient [3]: 0.67
- IC50 (Rattus norvegicus [2]; Rattus norvegicus, Aorta): 190 nM

Structure (SMILES): CC(/N=C(\NC#N)Nc1ccccc1)C(C)(C)C (stereo not given)
- EC25 (Rattus norvegicus [1]): 1290 nM
- Hill coefficient [3]: 1.04
- IC50 (Rattus norvegicus [2]; Rattus norvegicus, Aorta): 980 nM

Structure (SMILES): CC1(C)Oc2ccc(C#N)cc2[C@H](N2CCCC2=O)[C@H]1O
- Hill coefficient [3]: 1.06

Structure (SMILES): CC(/N=C(\NC#N)Nc1ccc(C#N)cc1)C(C)(C)C (stereo not given)
- EC25 (Rattus norvegicus [1]): 390 nM
- Hill coefficient [3]: 0.75
- IC50 (Rattus norvegicus [2]; Rattus norvegicus, Aorta): 30.3 nM

Structure (SMILES): CCC(C)(C)/N=C(\NC#N)Nc1ccc(C#N)cc1
- EC25 (Rattus norvegicus [1]): 400 nM
- Hill coefficient [3]: 0.99
- IC50 (Rattus norvegicus [2]; Rattus norvegicus, Aorta): 130 nM

Structure (SMILES): CC1(C)Oc2ccc(C#N)cc2[C@H](N2CCCC2=O)[C@H]1O (single isomer, unassigned)
- Hill coefficient [3]: 1.5

Structure (SMILES): CC(C)(C)/N=C(\NC#N)Nc1ccc(C#N)cc1
- EC25 (Rattus norvegicus [1]): 1380 nM
- Hill coefficient [3]: 1.15
- IC50 (Rattus norvegicus [2]; Rattus norvegicus, Aorta): 530 nM

Structure (SMILES): CC(C)/N=C(\NC#N)Nc1ccc(C#N)cc1
- Hill coefficient [3]: 0.81

Structure (SMILES): CC(N/C(=N\C#N)Nc1ccncc1)C(C)(C)C (stereo not given) [PINACIDIL ANHYDROUS]
- EC25 (Rattus norvegicus [1]): 1200 nM
- Hill coefficient [3]: 0.86
- IC50 (Rattus norvegicus [2]; Rattus norvegicus, Aorta): 59.6 nM

Structure (SMILES): CCC(C)(C)/N=C(\NC#N)Nc1cccnc1
- EC25 (Rattus norvegicus [1]): 60 nM
- Hill coefficient [3]: 1.17
- IC50 (Rattus norvegicus [2]; Rattus norvegicus, Aorta): 4.4 nM

Structure (SMILES): CCC(C)(C)/N=C(\NC#N)Nc1ccc(S(=O)(=O)N2CCCCC2)cc1
- EC25 (Rattus norvegicus [1]): >10000 nM
- IC50 (Rattus norvegicus [2]; Rattus norvegicus, Aorta): > 30 nM
